Assay results taken from ChEMBL document CHEMBL1649410, “Discovery of 7-N-piperazinylthiazolo[5,4-d]pyrimidine analogues as a novel class of immunosuppressive agents with in vivo biological activity” (J Med Chem, 2011).

Key:
Lymphocyte = experiment: Immunosuppressive activity in peripheral blood lymphocytes isolated from two individuals assessed as proliferation using [methyl-3H]thymidine by mixed lymphocyte reaction assay; type: functional, cell-based; conditions: Homo sapiens
Method in brief: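 Human PBMCs from heparinized blood of healthy donors, isolated over Lymphoprep, 1.6 × 10⁶ cells/mL in RPMI-1640 with 10% heat-inactivated FCS. Stimulators: RPMI1788 cells given 30 μg/mL mitomycin C, 20 min, 37 °C, washed, 0.6 × 10⁶ cells/mL. Cells mixed with diluted compound, 5 days at 37 °C in 5% CO₂. 1 μCi (methyl-³H)thymidine added for last 18 h; harvested, cpm counted. IC₅₀ from two independent experiments (mean).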

Mus musculus [1] = experiment: Toxicity in BALB/c mouse during cardiac allograft from C57BL/6 mouse at 40 mg/kg, po treatment started from day of transplantation for 30 days; type: organism-based; parameters: dose 40 mg/kg, route oral; conditions: in vivo, 720 h
Method in brief: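 Female mice aged 8-10 weeks, 20-25 g: C57BL/6 (H-2^b) donors, Balb/c (H-2^d) recipients. Recipients randomized to groups. Dosing 40 (mg/kg)/day by daily gavage. Vehicle 30% 2-hydroxypropyl-β-cyclodextrin given alone to controls (n = 6). […] Graft survival recorded in days. Student t test against vehicle group.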

Mus musculus [2] = experiment: Suppression of cardiac allograft rejection of C57BL/6 mouse to BALB/c mouse assessed as surviving days at 40 mg/kg, po treatment started from day of transplantation for 30 days by immunosuppressive assay; type: functional
Method in brief: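 Female mice aged 8-10 weeks and weighing 20-25 g. Donors were inbred C57BL/6 (H-2b) and recipients Balb/c (H-2d). Animals were randomly allocated and dosed by daily gavage in 30% 2-hydroxypropyl-β-cyclodextrin. […] Each graft was scored as surviving days, compared with vehicle by Student t test.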

| Compound | IC50 (Lymphocyte) [nM] | Activity (Mus musculus [1]) | Survival (Mus musculus [2]) [days] |
| --- | --- | --- | --- |
| Nc1nc(N2CCN(C(=O)COc3ccc(Cl)cc3)CC2)c2sc(-c3ccc(F)cc3)nc2n1 | > 10000 | – | – |
| Nc1nc(N2CCNCC2)c2nc(-c3ccc(F)cc3)sc2n1 | 4300 | – | – |
| Nc1nc(N2CCN(C(=O)COc3ccc(Cl)cc3)CC2)c2nc(-c3ccc(F)cc3)sc2n1 | 490 | – | – |
| CC(C)(Oc1ccc(Cl)cc1)C(=O)N1CCN(c2nc(N)nc3sc(-c4ccc(F)cc4)nc23)CC1 | > 10000 | – | – |
| Cc1ccc(NC(=O)N2CCN(c3nc(N)nc4sc(-c5ccc(F)cc5)nc34)CC2)cc1 | 700 | – | – |
| Cc1cccc(NC(=O)N2CCN(c3nc(N)nc4sc(-c5ccc(F)cc5)nc34)CC2)c1 | 300 | – | – |
| Nc1nc(N2CCN(S(=O)(=O)c3ccccc3)CC2)c2nc(-c3ccc(F)cc3)sc2n1 | > 10000 | – | – |
| Nc1nc(N2CCN(C(=O)OCc3ccccc3)CC2)c2nc(-c3ccc(F)cc3)sc2n1 | 4900 | – | – |
| CCCCCN1CCN(c2nc(N)nc3sc(-c4ccc(F)cc4)nc23)CC1 | > 10000 | – | – |
| Nc1nc(N2CCN(Cc3ccccc3)CC2)c2nc(-c3ccc(F)cc3)sc2n1 | > 10000 | – | – |
| Cc1cccc(N2CCN(c3nc(N)nc4sc(-c5ccc(F)cc5)nc34)CC2)c1 | > 10000 | – | – |
| Nc1nc(N2CCN(C(=O)COc3ccc(Cl)cc3)CC2)c2nc(-c3ccc(F)cc3)oc2n1 | 3000 | – | – |
| Nc1nc(N2CCN(C(=O)COc3ccc(Cl)cc3)CC2)c2nc(-c3ccc(F)cc3)[nH]c2n1 | 800 | – | – |
| Nc1nc(N2CCN(C(=O)COc3ccc(Cl)cc3)CC2)c2cc(-c3ccc(F)cc3)sc2n1 | 700 | – | – |
| Nc1nc(N2CCN(C(=O)COc3ccc(Cl)cc3)CC2)c2nc(Cc3ccc(F)cc3)sc2n1 | 700 | – | – |
| CC(c1ccc(F)cc1)c1nc2c(N3CCN(C(=O)COc4ccc(Cl)cc4)CC3)nc(N)nc2s1 (centres undefined) | 4380 | – | – |

| Compound | IC50 (Lymphocyte) [nM] | Activity (Mus musculus [1]) | Survival (Mus musculus [2]) [days] |
| --- | --- | --- | --- |
| Nc1nc(N2CCN(C(=O)COc3ccc(Cl)cc3)CC2)c2nc(CCc3ccc(F)cc3)sc2n1 | 4400 | – | – |
| Nc1nc(N2CCN(C(=O)COc3ccc(Cl)cc3)CC2)c2nc(CCOc3ccc(F)cc3)sc2n1 | 3540 | – | – |
| Nc1nc(N2CCN(C(=O)COc3ccc(Cl)cc3)CC2)c2nc(CCCCc3ccc(F)cc3)sc2n1 | 920 | – | – |
| CCCCCc1nc2c(N3CCN(C(=O)COc4ccc(Cl)cc4)CC3)nc(N)nc2s1 | 690 | – | – |
| Cc1ccc(-c2nc3c(N4CCN(C(=O)COc5ccc(Cl)cc5)CC4)nc(N)nc3s2)cc1 | 350 | – | – |
| Nc1nc(N2CCN(C(=O)COc3ccc(Cl)cc3)CC2)c2nc(-c3ccc(Cl)cc3)sc2n1 | 270 | – | – |
| Nc1nc(N2CCN(C(=O)COc3ccc(Cl)cc3)CC2)c2nc(-c3ccncc3)sc2n1 | 40 | – | – |
| Nc1nc(N2CCN(C(=O)COc3ccc(Cl)cc3)CC2)c2nc(-c3cccnc3)sc2n1 | 50 | Non-toxic | >17 |
| Nc1nc(N2CCN(C(=O)COc3ccc(Cl)cc3)CC2)c2nc(-c3ccccn3)sc2n1 | 230 | – | – |
| Nc1nc(N2CCN(C(=O)COc3ccccc3)CC2)c2nc(-c3ccc(F)cc3)sc2n1 | 90 | – | – |
| Nc1nc(N2CCN(C(=O)COc3ccc(F)cc3)CC2)c2nc(-c3ccc(F)cc3)sc2n1 | 70 | – | – |
| Nc1nc(N2CCN(C(=O)COc3ccc(Br)cc3)CC2)c2nc(-c3ccc(F)cc3)sc2n1 | 380 | – | – |
| COc1ccc(OCC(=O)N2CCN(c3nc(N)nc4sc(-c5ccc(F)cc5)nc34)CC2)cc1 | 40 | – | – |
| Nc1nc(N2CCN(C(=O)COc3ccc(F)cc3)CC2)c2nc(-c3cccnc3)sc2n1 | 12 | – | – |
| COc1ccc(OCC(=O)N2CCN(c3nc(N)nc4sc(-c5cccnc5)nc34)CC2)cc1 | 12 | – | – |
| C/C=C/C[C@@H](C)[C@@H](O)[C@H]1C(=O)N[C@@H](CC)C(=O)N(C)CC(=O)N(C)[C@@H](CC(C)C)C(=O)N[C@@H](C(C)C)C(=O)N(C)[C@@H](CC(C)C)C(=O)N[C@@H](C)C(=O)N[C@H](C)C(=O)N(C)[C@@H](CC(C)C)C(=O)N(C)[C@@H](CC(C)C)C(=O)N(C)[C@@H](C(C)C)C(=O)N1C [CYCLOSPORINE] | – | – | >30 |
